Source: ChEMBL document CHEMBL4304834, “3-Amino-chromanes and Tetrahydroquinolines as Selective 5-HT2B, 5-HT7, or σ1 Receptor Ligands” (ACS Med Chem Lett, 2019)

Legend:
Format in all cases: cell-based
[1] = target: 5-hydroxytryptamine receptor 1E (Homo sapiens, UniProt P28566); experiment: Displacement of [3H]-HT from human recombinant 5-HT1E receptor expressed in stable HEK cells at 10 uM after 90 mins by microbeta scintillation counting method relative to control
In short: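 Radioligand binding run by the NIMH Psychoactive Drug Screening Program. […] Otherwise Ki comes from sigmoidal curve fits of triplicate measurements in a single experiment, or is averaged over repeated experiments each run in triplicate.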

[2] = target: T1, Muscarinic acetylcholine receptor M5 (Homo sapiens) (UniProt P08912); experiment: Displacement of [3H]-QNB/[3H]-NMS from human recombinant Muscarinic acetylcholine M5 receptor expressed in stable CHO cells at 10 uM after 90 mins by microbeta scintillation counting method relative to control
T1 sequence (whole entry): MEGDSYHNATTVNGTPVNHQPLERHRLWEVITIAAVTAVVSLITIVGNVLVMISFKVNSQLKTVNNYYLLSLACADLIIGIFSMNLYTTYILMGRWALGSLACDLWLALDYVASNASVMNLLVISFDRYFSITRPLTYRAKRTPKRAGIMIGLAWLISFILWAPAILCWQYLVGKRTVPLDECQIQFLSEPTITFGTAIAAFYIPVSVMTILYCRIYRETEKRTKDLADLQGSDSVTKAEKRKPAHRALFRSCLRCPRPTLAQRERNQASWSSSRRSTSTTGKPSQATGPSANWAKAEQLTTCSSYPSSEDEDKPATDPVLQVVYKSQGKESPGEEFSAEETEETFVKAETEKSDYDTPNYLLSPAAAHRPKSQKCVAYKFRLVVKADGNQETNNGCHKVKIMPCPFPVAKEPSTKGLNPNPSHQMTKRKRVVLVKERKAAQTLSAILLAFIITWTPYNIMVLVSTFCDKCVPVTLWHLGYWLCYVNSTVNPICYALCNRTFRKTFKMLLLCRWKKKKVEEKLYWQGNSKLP

[3] = target: T2, D(4) dopamine receptor (Homo sapiens, UniProt P21917); experiment: Displacement of [3H]-methylspiperone from human recombinant dopamine D4 receptor expressed in Stable HEK cells after 90 mins by microbeta scintillation counting method
T2 sequence (P21917 whole entry): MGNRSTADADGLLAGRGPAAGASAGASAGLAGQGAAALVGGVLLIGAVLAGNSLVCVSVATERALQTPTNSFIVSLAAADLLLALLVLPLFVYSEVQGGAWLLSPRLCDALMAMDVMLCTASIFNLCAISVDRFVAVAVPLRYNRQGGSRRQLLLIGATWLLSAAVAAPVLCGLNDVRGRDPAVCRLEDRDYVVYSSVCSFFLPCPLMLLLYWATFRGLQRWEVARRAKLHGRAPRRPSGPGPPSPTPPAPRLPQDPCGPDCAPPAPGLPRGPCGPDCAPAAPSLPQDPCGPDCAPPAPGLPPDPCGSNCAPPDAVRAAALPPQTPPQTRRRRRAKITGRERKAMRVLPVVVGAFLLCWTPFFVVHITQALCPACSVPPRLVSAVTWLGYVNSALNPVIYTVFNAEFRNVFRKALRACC
In short: (§1)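 Radioligand binding was run by the NIMH Psychoactive Drug Screening Program. Compounds were first screened at 10 μM. Those giving ≥50% binding were taken to full competition curves. Ki is reported as pKi from a sigmoidal curve fit of triplicate measurements in a single experiment; the error is the curve-fit error.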

[4] = target: Sigma intracellular receptor 2 (Homo sapiens, UniProt Q5BJF2); experiment: Displacement of […] from human recombinant sigma2 receptor expressed in HEKT cells after 90 mins by microbeta scintillation counting method
Sequence of Sigma intracellular receptor 2 (Q5BJF2 whole entry): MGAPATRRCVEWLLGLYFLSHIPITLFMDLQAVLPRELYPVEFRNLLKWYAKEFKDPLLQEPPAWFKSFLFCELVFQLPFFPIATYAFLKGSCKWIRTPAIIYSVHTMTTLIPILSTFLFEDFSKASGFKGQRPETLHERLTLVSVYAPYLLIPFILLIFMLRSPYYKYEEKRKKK
In short: (§2)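 Run by NIMH Psychoactive Drug Screening Program. Otherwise, competition binding curves are generated and pKi is taken from a sigmoidal curve fit. Data are either triplicate measurements within one experiment, with the error from the fit, or the mean of repeated experiments, each run in triplicate.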

[5] = target: T3, 5-hydroxytryptamine receptor 1A (Homo sapiens, UniProt P08908); experiment: Displacement of [3H]-Way100635 from human recombinant 5-HT1A expressed in stable CHO cells after 90 mins by microbeta scintillation counting method; in short: as §2
T3 sequence (P08908 whole entry): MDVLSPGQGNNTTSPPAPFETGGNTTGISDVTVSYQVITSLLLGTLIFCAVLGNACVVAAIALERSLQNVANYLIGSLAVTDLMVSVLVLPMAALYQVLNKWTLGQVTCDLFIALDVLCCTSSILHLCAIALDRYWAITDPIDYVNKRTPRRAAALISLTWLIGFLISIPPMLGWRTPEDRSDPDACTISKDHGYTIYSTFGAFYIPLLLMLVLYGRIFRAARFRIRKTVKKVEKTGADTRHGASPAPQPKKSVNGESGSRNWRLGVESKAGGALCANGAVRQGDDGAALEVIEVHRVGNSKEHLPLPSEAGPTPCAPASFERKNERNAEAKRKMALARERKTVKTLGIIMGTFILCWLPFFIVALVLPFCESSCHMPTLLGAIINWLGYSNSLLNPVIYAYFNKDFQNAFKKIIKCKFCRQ

[6] = target: D(1A) dopamine receptor (Homo sapiens, UniProt P21728); experiment: Displacement of [3H]-SCH23390 from human recombinant dopamine D1 receptor expressed in HEKT cells after 90 mins by microbeta scintillation counting method; in short: as §1
Sequence of D(1A) dopamine receptor (P21728 whole entry): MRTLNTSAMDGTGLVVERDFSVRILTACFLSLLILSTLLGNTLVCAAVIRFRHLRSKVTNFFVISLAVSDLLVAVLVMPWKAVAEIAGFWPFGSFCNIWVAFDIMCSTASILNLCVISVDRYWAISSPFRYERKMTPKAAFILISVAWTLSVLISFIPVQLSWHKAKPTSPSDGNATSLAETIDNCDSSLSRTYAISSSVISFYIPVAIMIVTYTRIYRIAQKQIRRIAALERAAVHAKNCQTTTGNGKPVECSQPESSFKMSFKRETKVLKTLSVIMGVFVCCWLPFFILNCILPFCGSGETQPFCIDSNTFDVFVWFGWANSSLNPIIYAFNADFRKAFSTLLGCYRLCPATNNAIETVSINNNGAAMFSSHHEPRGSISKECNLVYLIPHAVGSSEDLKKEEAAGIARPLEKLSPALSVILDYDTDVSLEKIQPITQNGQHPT

[7] = target: T4, Alpha-2B adrenergic receptor (Homo sapiens, UniProt P18089); experiment: Displacement of [3H]-Rauwolscine from human recombinant adrenergic Alpha2B receptor expressed in HEKT cells after 90 mins by microbeta scintillation counting method; in short: as §1
T4 sequence (P18089 whole entry): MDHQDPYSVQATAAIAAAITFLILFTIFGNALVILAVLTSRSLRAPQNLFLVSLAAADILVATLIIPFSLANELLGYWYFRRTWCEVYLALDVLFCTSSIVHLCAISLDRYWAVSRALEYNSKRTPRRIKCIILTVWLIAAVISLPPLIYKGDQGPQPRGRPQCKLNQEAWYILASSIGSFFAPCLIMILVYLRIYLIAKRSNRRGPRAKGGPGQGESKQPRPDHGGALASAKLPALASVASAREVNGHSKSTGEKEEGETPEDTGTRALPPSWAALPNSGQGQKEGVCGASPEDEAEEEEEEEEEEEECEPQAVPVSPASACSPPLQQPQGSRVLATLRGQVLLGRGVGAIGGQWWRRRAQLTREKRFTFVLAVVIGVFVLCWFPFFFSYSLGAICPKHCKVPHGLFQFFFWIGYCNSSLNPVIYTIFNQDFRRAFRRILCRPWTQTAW

Sequence of 5-hydroxytryptamine receptor 1E (P28566 whole entry): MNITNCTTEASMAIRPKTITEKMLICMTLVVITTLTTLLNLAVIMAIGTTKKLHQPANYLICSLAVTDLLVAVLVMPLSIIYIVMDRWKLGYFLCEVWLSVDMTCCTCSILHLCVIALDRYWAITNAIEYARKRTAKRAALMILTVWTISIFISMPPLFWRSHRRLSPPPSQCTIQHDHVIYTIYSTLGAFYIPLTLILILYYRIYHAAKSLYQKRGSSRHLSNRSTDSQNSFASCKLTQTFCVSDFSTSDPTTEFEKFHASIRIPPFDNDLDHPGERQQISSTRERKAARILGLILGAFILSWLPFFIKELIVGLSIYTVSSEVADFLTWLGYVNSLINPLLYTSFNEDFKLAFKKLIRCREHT

Ki ([5]; cho, read-out: Ki) | Ki ([5]; read-out: Ki) | SMILES | inhibition [1] | inhibition [2] | Ki [3] | Ki [4] | Ki ([5]; read-out: pKi (converted)) | Ki [6] | Ki [7]
 |  | COc1cc(OC)c2c(c1)OC[C@@]1(C)NCC[C@@H]21 (racemic) | < 50% | < 50% | > 10 µM | > 10 µM | 1 µM | > 10 µM | > 10 µM
> 10 µM |  | C[C@@]12CN(c3ccccc3)c3ccccc3[C@@H]1CCN2 (racemic) |  |  | > 10 µM | 1 µM | > 10 µM | > 10 µM | > 10 µM
 |  | CC[C@H]1c2cc(OC)ccc2CC[C@@]1(C)N (racemic) | < 50% | < 50% | > 10 µM | > 10 µM | 0.631 µM | > 10 µM | 5.01 µM
 |  | CC[C@H]1c2cc(C)ccc2OC[C@@]1(C)N (racemic) | < 50% | < 50% | > 10 µM | > 10 µM | 2 µM | > 10 µM | > 10 µM
 | 0.074 µM | CC[C@H]1c2ccccc2N(c2ccccc2)C[C@@]1(C)N (racemic) |  |  | 2 µM | 0.631 µM |  | > 10 µM | 0.398 µM
